Assay results from ChEMBL document CHEMBL4266041, “Hydroxybiphenylamide GroEL/ES Inhibitors Are Potent Antibacterials against Planktonic and Biofilm Forms of Staphylococcus aureus” (J Med Chem, 2018).

Tests used:
E. coli GroEL/ES [1] = molecular target: T1, E. coli GroEL/ES (Escherichia coli, UniProt P0A6F5); test: Inhibition of Escherichia coli GroEL expressed in Escherichia coli DH5alpha/Escherichia coli GroES expressed in Escherichia coli BL21 (DE3) assessed as reduction in GroEL/GroES-mediated denatured MDH refolding after 20 to 40 mins by spectrometric analysis
How it was run: (§1)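 Uses E. coli GroEL/ES with a denatured MDH or rhodanese reporter. GroEL first forms a binary complex with the denatured reporter. Refolding is started by adding ATP and GroES, then reporter enzyme activity is read. DMSO is the negative control. IC50 values from replicate curves are log-averaged after ROUT outlier screening.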

E. coli GroEL/ES [2] = molecular target: T1, E. coli GroEL/ES; test: Inhibition of Escherichia coli GroEL expressed in Escherichia coli DH5alpha/Escherichia coli GroES expressed in Escherichia coli BL21 (DE3) assessed as reduction in GroEL/GroES-mediated denatured rhodanese refolding after 45 mins by spectrometric analysis; how it was run: as §1
Staphylococcus aureus [3] = test: Antibacterial activity against Staphylococcus aureus ATCC 25923 after 6 to 8 hrs by bacterial proliferation assay; format: functional, organism-based
[4] = molecular target: T2, Thiosulfate sulfurtransferase (Homo sapiens, UniProt Q16762); test: Inhibition of refolded rhodanese (unknown origin) preincubated with Escherichia coli GroEL/GroES for 60 mins in absence of compound followed by compound addition by spectrometric analysis
T2 sequence (Q16762 whole entry): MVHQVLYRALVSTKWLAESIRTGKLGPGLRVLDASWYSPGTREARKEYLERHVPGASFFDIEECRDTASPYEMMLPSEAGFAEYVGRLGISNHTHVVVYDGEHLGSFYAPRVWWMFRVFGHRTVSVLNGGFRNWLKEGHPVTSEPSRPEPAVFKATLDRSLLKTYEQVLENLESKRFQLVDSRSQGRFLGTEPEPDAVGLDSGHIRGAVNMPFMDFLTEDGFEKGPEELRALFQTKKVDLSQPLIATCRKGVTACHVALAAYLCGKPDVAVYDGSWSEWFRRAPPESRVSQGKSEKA

[5] = Inhibition of refolded MDH (unknown origin) preincubated with Escherichia coli GroEL/GroES for 45 mins in absence of compound followed by compound addition and measured for 20 to 35 mins by spectrometric analysis
Enterococcus faecium = test: Antibacterial activity against Enterococcus faecium ATCC 19434 after 24 hrs by bacterial proliferation assay; format: functional, organism-based; settings: ATCC 19434, 24 h
Staphylococcus aureus [6] = test: Antibacterial activity against methicillin-resistant Staphylococcus aureus ATCC BAA-44 after 6 to 8 hrs by bacterial proliferation assay; format: functional, organism-based; settings: Staphylococcus aureus, ATCC BAA-44
Klebsiella pneumoniae = test: Antibacterial activity against Klebsiella pneumoniae ATCC 13883 after 6 to 8 hrs by bacterial proliferation assay; format: functional, organism-based
How it was run: (§2)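 Bacterial growth inhibition in liquid culture. The highest concentration tested was 100 µM. The mean was back-calculated from the average log value. Values above the top concentration were set 0.1 log unit higher.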

Acinetobacter baumannii = test: Antibacterial activity against Acinetobacter baumannii ATCC 19606 after 24 hrs by bacterial proliferation assay; format: functional, organism-based; settings: ATCC 19606 = CIP 70.34 = JCM 6841, 24 h; how it was run: as §2
Pseudomonas aeruginosa = test: Antibacterial activity against Pseudomonas aeruginosa ATCC 10145 after 24 hrs by bacterial proliferation assay; format: functional, organism-based; settings: ATCC 10145, 24 h; how it was run: as §2
Enterobacter cloacae = test: Antibacterial activity against Enterobacter cloacae subsp. cloacae ATCC 13047 after 24 hrs by bacterial proliferation assay; format: functional, organism-based; settings: subsp. cloacae ATCC 13047, 24 h; how it was run: as §2
HSP60/HSP10 = HSP60/HSP10 (Homo sapiens, UniProt P10809); test: Inhibition of human N-terminal octa-His-tagged HSP60 expressed in Escherichia coli Rosetta(DE3) pLysS/human HSP10 expressed in Escherichia coli Rosetta(DE3) assessed as reduction in HSP60/HSP10-mediated denatured MDH refolding after 40 to 60 mins by spectrometric analysis
How it was run: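 Human HSP60/10 refolding of denatured MDH, run the same way as the GroEL/ES-dMDH assay. A binary complex of chaperonin and denatured MDH is formed, and refolding is started with ATP and HSP10. MDH activity is the read-out. DMSO is the negative control. IC50 values from replicate curves are log-averaged after ROUT outlier screening.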

[7] = Cytotoxicity against human THLE3 cells assessed as reduction in cell viability after 48 hrs by Alamar Blue reporter assay; settings: 48 h
HEK293 = test: Cytotoxicity against HEK293 cells assessed as reduction in cell viability after 48 hrs by Alamar Blue reporter assay; settings: human, hek293, 48 h

T1 sequence (P0A6F5 whole entry, looked up): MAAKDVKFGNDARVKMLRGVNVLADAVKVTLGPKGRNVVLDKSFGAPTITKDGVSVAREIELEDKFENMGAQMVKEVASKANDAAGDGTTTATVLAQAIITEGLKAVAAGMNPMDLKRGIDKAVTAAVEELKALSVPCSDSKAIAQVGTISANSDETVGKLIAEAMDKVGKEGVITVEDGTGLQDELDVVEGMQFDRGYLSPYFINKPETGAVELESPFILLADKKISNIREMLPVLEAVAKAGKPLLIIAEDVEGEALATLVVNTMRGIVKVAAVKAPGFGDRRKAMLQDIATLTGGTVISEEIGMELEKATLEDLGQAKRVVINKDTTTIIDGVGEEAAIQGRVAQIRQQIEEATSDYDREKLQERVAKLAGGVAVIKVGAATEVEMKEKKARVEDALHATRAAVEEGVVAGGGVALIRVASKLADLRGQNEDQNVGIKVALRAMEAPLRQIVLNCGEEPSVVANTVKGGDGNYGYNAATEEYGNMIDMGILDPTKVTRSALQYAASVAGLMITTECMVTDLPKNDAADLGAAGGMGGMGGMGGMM
Chain of HSP60/HSP10 (P10809 whole entry): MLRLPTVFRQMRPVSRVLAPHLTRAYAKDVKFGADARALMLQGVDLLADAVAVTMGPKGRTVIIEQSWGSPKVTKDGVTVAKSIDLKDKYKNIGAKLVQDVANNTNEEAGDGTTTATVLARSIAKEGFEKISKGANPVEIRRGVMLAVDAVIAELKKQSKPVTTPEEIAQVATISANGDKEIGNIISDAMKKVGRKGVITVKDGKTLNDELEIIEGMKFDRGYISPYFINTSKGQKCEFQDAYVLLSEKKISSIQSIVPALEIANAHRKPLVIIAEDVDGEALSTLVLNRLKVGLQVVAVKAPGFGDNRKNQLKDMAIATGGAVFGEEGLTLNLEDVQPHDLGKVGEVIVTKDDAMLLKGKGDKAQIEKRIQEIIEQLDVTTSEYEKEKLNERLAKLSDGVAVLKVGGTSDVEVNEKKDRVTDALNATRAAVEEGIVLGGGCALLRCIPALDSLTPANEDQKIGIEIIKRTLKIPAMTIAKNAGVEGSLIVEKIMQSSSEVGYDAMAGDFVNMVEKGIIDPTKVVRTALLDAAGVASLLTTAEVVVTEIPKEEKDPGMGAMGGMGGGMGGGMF
Chain of HSP60/HSP10 (P61604 whole entry, further chain): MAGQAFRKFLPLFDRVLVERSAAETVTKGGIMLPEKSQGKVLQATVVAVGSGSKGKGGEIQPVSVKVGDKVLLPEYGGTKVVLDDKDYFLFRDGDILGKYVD

Row | SMILES | IC50 (E. coli GroEL/ES [1]) | IC50 (E. coli GroEL/ES [2]) | EC50 (Staphylococcus aureus [3]) | IC50 [4] | IC50 [5] | EC50 (Enterococcus faecium) | EC50 (Staphylococcus aureus [6]) | EC50 (Klebsiella pneumoniae) | EC50 (Acinetobacter baumannii) | EC50 (Pseudomonas aeruginosa) | EC50 (Enterobacter cloacae) | IC50 (HSP60/HSP10) | CC50 [7] | CC50 (HEK293)
1 | Cc1cc(C(C#N)c2ccc(Cl)cc2)c(Cl)cc1NC(=O)c1cc(I)cc(I)c1O (configuration not stated) [CLOSANTEL] | 2.2 µM | 1.5 µM | 0.47 µM | > 100 µM | 6.1 µM | 1.2 µM | 0.47 µM | > 100 µM | > 100 µM | > 100 µM | > 100 µM | 2.5 µM | 52 µM | 75 µM
2 | O=C(Nc1ccc(Sc2nc3ccccc3s2)c(Cl)c1)c1ccccc1 | > 100 µM | > 100 µM | 43 µM | > 100 µM | > 63 µM | > 100 µM | > 100 µM | > 100 µM | > 100 µM | > 100 µM | > 100 µM | > 100 µM | 82 µM | 90 µM
3 | COc1ccc(Br)cc1C(=O)Nc1cccc(Cl)c1 | > 100 µM | > 100 µM | > 100 µM | > 100 µM | > 63 µM | > 100 µM | > 100 µM | > 100 µM | > 100 µM | > 100 µM | > 100 µM | > 100 µM | 94 µM | > 100 µM
4 | COc1c(Br)cc(Br)cc1C(=O)Nc1ccc(Sc2nc3ccccc3s2)cc1 | > 100 µM | > 100 µM | > 100 µM | > 100 µM | > 63 µM | > 100 µM | > 100 µM | > 100 µM | > 100 µM | > 100 µM | > 100 µM | > 100 µM | > 100 µM | > 100 µM
5 | O=C(Nc1ccccc1)c1cc(Br)ccc1O | > 100 µM | > 100 µM | 2.8 µM | > 100 µM | > 63 µM | > 100 µM | 4.1 µM | 78 µM | > 100 µM | > 100 µM | > 100 µM | > 100 µM | 16 µM | 35 µM
6 | CC1(C)S[C@@H]2[C@H](NC(=O)[C@H](N)c3ccccc3)C(=O)N2[C@H]1C(=O)O [AMPICILLIN] | > 100 µM | > 100 µM | 0.19 µM | > 100 µM | > 63 µM | 6.9 µM | > 100 µM | > 100 µM | > 100 µM | > 100 µM | > 100 µM | > 100 µM | > 100 µM | > 100 µM
7 | O=C(Nc1ccccc1)c1ccccc1O [SALICYLANILIDE] | > 100 µM | > 100 µM | 28 µM | > 100 µM | > 63 µM | > 100 µM | 51 µM | > 100 µM | > 100 µM | > 100 µM | > 100 µM | > 100 µM | 68 µM | > 100 µM
8 | COc1ccc(Br)cc1C(=O)Nc1ccc(Sc2nc3ccccc3s2)c(Cl)c1 | > 100 µM | > 100 µM | > 100 µM | > 100 µM | > 63 µM | > 100 µM | > 100 µM | > 100 µM | > 100 µM | > 100 µM | > 100 µM | > 100 µM | > 100 µM | > 100 µM
9 | O=C(Nc1ccccc1)c1cccc(Br)c1O | > 100 µM | > 100 µM | 6.4 µM | > 100 µM | > 63 µM | > 100 µM | 10 µM | > 100 µM | > 100 µM | > 100 µM | > 100 µM | > 100 µM | 56 µM | 82 µM
10 | O=C(Nc1ccc(Sc2nc3ccccc3s2)c(Cl)c1)c1cc(Br)cc(Br)c1 | > 100 µM | > 100 µM | > 100 µM | > 100 µM | > 63 µM | > 100 µM | > 100 µM | > 100 µM | > 100 µM | > 100 µM | > 100 µM | > 100 µM | > 100 µM | > 100 µM
11 | O=C(Nc1cccc(Cl)c1)c1ccccc1O | > 100 µM | > 100 µM | 3.1 µM | > 100 µM | > 63 µM | > 100 µM | 4.2 µM | > 100 µM | > 100 µM | > 100 µM | > 100 µM | > 100 µM | 16 µM | 37 µM
12 | O=C(Nc1cccc(Cl)c1)c1ccccc1 | > 100 µM | > 100 µM | > 100 µM | > 100 µM | > 63 µM | > 100 µM | > 100 µM | > 100 µM | > 100 µM | > 100 µM | > 100 µM | > 100 µM | > 100 µM | > 100 µM
13 | COc1c(Br)cccc1C(=O)Nc1ccccc1 | > 100 µM | > 100 µM | > 100 µM | > 100 µM | > 63 µM | > 100 µM | > 100 µM | > 100 µM | > 100 µM | > 100 µM | > 100 µM | > 100 µM | > 100 µM | > 100 µM
14 | O=C(Nc1cccc(Cl)c1)c1cc(Br)cc(Br)c1 | > 100 µM | > 100 µM | 14 µM | > 100 µM | > 63 µM | > 100 µM | 12 µM | > 100 µM | > 100 µM | > 100 µM | > 100 µM | > 100 µM | 45 µM | 53 µM
15 | O=C(Nc1cccc(Cl)c1)c1cccc(Br)c1 | > 100 µM | > 100 µM | 47 µM | > 100 µM | > 63 µM | > 100 µM | 68 µM | > 100 µM | > 100 µM | > 100 µM | > 100 µM | > 100 µM | 50 µM | 51 µM
16 | COc1ccccc1C(=O)Nc1ccc(Sc2nc3ccccc3s2)cc1 | > 100 µM | > 100 µM | > 100 µM | > 100 µM | > 63 µM | > 100 µM | > 100 µM | > 100 µM | > 100 µM | > 100 µM | > 100 µM | > 100 µM | > 100 µM | > 100 µM
17 | COc1c(Br)cccc1C(=O)Nc1ccc(Sc2nc3ccccc3s2)c(Cl)c1 | > 100 µM | > 100 µM | > 100 µM | > 100 µM | > 63 µM | > 100 µM | > 100 µM | > 100 µM | > 100 µM | > 100 µM | > 100 µM | > 100 µM | > 100 µM | > 100 µM
18 | COc1c(Br)cccc1C(=O)Nc1ccc(Sc2nc3ccccc3s2)cc1 | > 100 µM | > 100 µM | > 100 µM | > 100 µM | > 63 µM | > 100 µM | > 100 µM | > 100 µM | > 100 µM | > 100 µM | > 100 µM | > 100 µM | > 100 µM | > 100 µM
